Assay outcomes from PubChem.
TAAR1 ag = agonists of human TAAR1; Q96RJ0; CHO RD-HGA16 TAAR1, Fluo-8 calcium fluorescence; vehicle wells 0%, saturating PEA agonist 100%; activation, % at 3 µM; 360,000 tested, 0.99% active;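 active = activation above the mean activation of all test compounds in the run plus 3 SD, cut at about 38% in these data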
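Benchmarks: low control DMSO, high control PEA (EC100); System: CHO RD-HGA16 cells carrying human TAAR1 plus Gα16; Detection: Fluo-8 fluorescence, 5 s baseline then 140 s kinetic read; Schedule: 17-24 h plating, Fluo-8 75 min 37 °C, 30 min RT; Read-out basis: % activation from peak over basal fluorescence ratio, DMSO-to-PEA scaled.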
TAAR1 antag = antagonists of human TAAR1 | CHO RD-HGA16 TAAR1, Fluo-8 calcium fluorescence, antagonist | inhibition, % at 3 µM | 360,000 tested, 1.5% active;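 active = inhibition above a per-plate cutoff, the mean inhibition of test compounds on that plate plus 3 SD, cut at about 49% in these data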;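 note: 0% = DMSO plus EC80 beta-PEA response and 100% = DMSO alone without agonist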
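Material: CHO RD-HGA16 cells bearing hTAAR1; compound dosing: one-point dosing, 3 µM nominal final; schedule: dye loading 75 min at 37 °C, then 30 min room temperature; measured by: calcium fluorescence with Fluo-8; control set: vehicle and agonist controls; replication: n of 1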
CRFR2-BP ag = agonists of human CRF-binding protein/CRF-R2 receptor complex. HEK293 CRF-R2/CRF-BP, calcium dye fluorescence (FLIPR); percent of saturating CRF peptide response. activation, % at 13.2 µM. 350,000 tested, 0.46% active;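 active = activation of at least 50%, plus an integration ratio under a set limit after plate pattern correction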;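 note: plate controls were neutral control wells without compound for no effect and CRF at EC100 for full effect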
CRFR2-BP antag = CRF-BP/CRF-R2 complex antagonism | 350,000 tested, 0.59% active | HEK293 CRF-R2/CRF-BP, CRF-induced calcium fluorescence | inhibition, % at 11.8 µM;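 active = inhibition of the ligand-induced calcium signal above about 50% at the single tested concentration, limit read from the data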
ANO1 block = mouse TMEM16A channel inhibition, primary screen; HEK293 TMEM16A/YFP iodide influx fluorescence, ionomycin; normalized B-score (activity score, 25-100; higher = stronger inhibition) at 10 µM; 310,000 tested, 1.2% active; AID 588511;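 active = ratio plate-corrected score three or more library SD toward inhibition, starting fluorescence score within five deviations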;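 note: score derived from kinetic fluorescence span divided by baseline fluorescence per well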
ANO1 activ = activators or potentiators of mouse TMEM16A chloride channel | Q8BHY3 | HEK293 TMEM16A/YFP-H148Q/I152L, iodide quench fluorescence; stronger effect = lower value | B-score at 10 µM | 340,000 tested, 0.3% active | AID 623877;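 active = fluorescence-ratio B-score plate-corrected deviation score at least 3 library SD below zero, with starting fluorescence score within 5 deviations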;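 note: channel opened by trigger with iodide after compound preincubation; score built on the fluorescence ratio of max minus min over baseline; more negative score means more quench and so TMEM16A activation or potentiation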
TMEM16A reconf = re-confirmation of mouse TMEM16A chloride channel inhibitors | shares compounds with ANO1 block | HEK293 TMEM16A/YFP-H148Q, iodide quench fluorescence; ionomycin added to raise cell calcium | inhibition, % at 10 µM | 2,300 tested, 39% active | AID 652189;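 active = mean duplicate percent inhibition, scaled so buffer wells are 0 and the reference blocker 100, over three buffer SD above buffer mean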
TMEM16A Ca cntr = counter-screen for TMEM16A inhibitors: effect on calcium mobilization. shares compounds with ANO1 block. TMEM16A/YFP HEK293, Fluo4 calcium mobilization. 2,300 tested, 2% active. AID 652231. calcium response (% of ionomycin), % at 10 µM;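 active = duplicate-averaged calcium signal over 20% of the ionomycin maximum, relative to buffer baseline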;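 note: each well's signal is peak minus trough fluorescence divided by its pre-addition baseline; 0% = buffer wells and 100% = ionomycin wells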
YFP-HEK293 quench = parental YFP-HEK293 iodide quench counter-screen activity. 2,300 tested, under 10 active. ionomycin. shares compounds with ANO1 block. YFP ratio F(max-min)/F0 at 10 µM. AID 652233;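 active = yellow fluorescent protein signal ratio exceeding the buffer control mean by over 5 SD of those controls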;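 note: ratio is mean of duplicate wells from kinetic YFP trace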
ClC-1 inh = rat ClC-1 inhibition, TMEM16A specificity screen | shares compounds with ANO1 block | CHO ClC-1-YFP, iodide influx fluorescence quench; iodide control reads 0, buffer control 100 | ratio percent, % at 10 µM | 2,300 tested, under 10 active | AID 652236;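 active = duplicate-mean ratio percent above the mean of iodide-only control wells, which defines zero, plus 5 of their SD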;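 note: higher percent means stronger block of ClC-1 iodide influx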
Target sequence (P35524 whole entry, looked up): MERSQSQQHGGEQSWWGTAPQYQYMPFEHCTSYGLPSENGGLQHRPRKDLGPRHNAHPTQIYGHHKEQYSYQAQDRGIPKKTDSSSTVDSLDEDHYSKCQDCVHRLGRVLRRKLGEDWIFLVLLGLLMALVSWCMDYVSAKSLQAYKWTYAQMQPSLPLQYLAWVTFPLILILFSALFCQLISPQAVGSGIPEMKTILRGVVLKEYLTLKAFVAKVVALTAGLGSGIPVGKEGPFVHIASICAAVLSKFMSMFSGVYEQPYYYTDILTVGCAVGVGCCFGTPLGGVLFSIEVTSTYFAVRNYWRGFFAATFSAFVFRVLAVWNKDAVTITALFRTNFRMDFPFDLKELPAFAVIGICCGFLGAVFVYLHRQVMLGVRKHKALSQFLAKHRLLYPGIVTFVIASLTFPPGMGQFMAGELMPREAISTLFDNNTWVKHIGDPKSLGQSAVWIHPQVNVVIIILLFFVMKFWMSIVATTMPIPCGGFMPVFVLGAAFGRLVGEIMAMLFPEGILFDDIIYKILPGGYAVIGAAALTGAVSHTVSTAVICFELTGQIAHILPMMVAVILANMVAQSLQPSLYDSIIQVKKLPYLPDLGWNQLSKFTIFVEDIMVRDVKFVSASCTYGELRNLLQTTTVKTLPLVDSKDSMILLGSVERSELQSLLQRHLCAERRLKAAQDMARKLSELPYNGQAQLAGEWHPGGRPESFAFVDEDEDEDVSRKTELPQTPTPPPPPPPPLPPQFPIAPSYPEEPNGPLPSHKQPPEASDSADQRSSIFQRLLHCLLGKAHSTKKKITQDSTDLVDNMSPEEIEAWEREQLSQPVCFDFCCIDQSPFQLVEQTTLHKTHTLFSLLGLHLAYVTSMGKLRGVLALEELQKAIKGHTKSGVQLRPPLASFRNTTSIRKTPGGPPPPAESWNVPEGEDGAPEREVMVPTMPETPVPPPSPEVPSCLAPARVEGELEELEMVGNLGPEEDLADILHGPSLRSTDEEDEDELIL
* hit, by the source's call; i = inactive; · = not tested or not shown. Compounds with a hit are over-represented: about 3.9% of the library has one in this group of screens.

SMILES	TAAR1 ag	TAAR1 antag	CRFR2-BP ag	CRFR2-BP antag	ANO1 block	ANO1 activ	TMEM16A reconf	TMEM16A Ca cntr	YFP-HEK293 quench	ClC-1 inh
COc1ccc(S(=O)(=O)Nc2cccc(NC(C)=O)c2)cc1	3.0	12.4	0.0	-16.6	25*	i	i	i	-0.839	-3.0
Cc1ccc(SCC2(O)CCN(C(=O)c3ccc(Cl)cc3)CC2)cc1	10.5	1.7	0.8	-9.6	25*	i	i	i	-0.93	0.5
CCn1c(SCC(=O)Nc2ccc3c(c2)oc2ccccc23)nnc1-c1ccc(N)cc1	6.0	0.1	-1.6	-5.2	100*	i	i	i	-0.985	-5.0
CN(C(=O)c1ccc(S(=O)(=O)c2cccc(Cl)c2)c([N+](=O)[O-])c1)C1CCCCC1	4.9	-24.7	2.5	-37.9	25*	i	i	i	-1.06	-9.5
CCOC(=O)c1cc2c(nc1N)CC(C)(CC)OC2 (stereo unspecified)	9.0	2.5	-0.4	-3.3	i	i	i	i	-1.16	-8.5
COc1cccc(OC)c1C(=O)Nc1ccccc1C(=O)N1CCOCC1	5.4	-0.1	3.5	10.7	100*	i	i	i	-0.807	-5.0
COc1cc(C(=O)OCC(=O)N(C)C)cc(NC(=O)c2ccco2)c1OC	6.2	17.2	-0.6	21.1	100*	i	i	i	-0.979	-7.5
O=C(O)c1cccc(-n2sc3ccccc3c2=O)c1	14.6	-10.0	-1.9	4.3	·	i	·	·	·	·
Cc1ccc(S(=O)(=O)N/N=C/c2cc(Br)ccc2O)cc1	2.5	-24.1	-1.2	16.7	100*	i	19.5%*	i	-0.887	-11.5
CC(=O)c1c(O)cc(O)c(C(C)=O)c1O	·	·	20.4	17.6	100*	i	31.0%*	i	-1.1	-9.5
COc1cc(C(=O)Nc2nc(-c3cc(C)ccc3C)c(C)s2)ccc1OCC(=O)Nc1ccc(F)cc1	0.8	25.8	2.2	-19.5	i	i	·	·	·	·
Cn1nc(-c2ccccc2)c(CO)c1Oc1cccc(C(F)(F)F)c1	16.3	12.4	13.7	-17.5	i	i	·	·	·	·
COc1cc(NS(=O)(=O)c2ccc(C)cc2C)cc(OC)c1OC	8.5	33.6	-0.4	8.6	100*	i	28.5%*	i	-0.989	-11.5
Fc1ccc(-c2csc(N3CCC(c4ccccc4)C3)n2)cc1 (stereo unspecified)	1.1	5.4	0.2	-42.6	100*	i	i	i	-0.869	-9.5
Cc1ccc(Cn2ncc3c(N4CCN(Cc5ccc(Cl)cc5)CC4)ncnc32)cc1	11.4	-25.5	3.8	-2.0	25*	i	17.5%*	i	-1.11	-7.5
COc1ccc(C(=O)COC(=O)CN2C(=O)C3C4CCC(C4)C3C2=O)cc1 (stereo unspecified)	3.0	-5.5	-1.3	8.7	i	i	·	·	·	·
O=C(NC1CCN(Cc2ccccc2)C1)c1cc(S(=O)(=O)N2CCOCC2)ccc1Cl (stereo unspecified)	2.7	-9.9	-1.4	17.2	·	i	·	·	·	·
c1cnc2ccc(C(c3nnnn3C3CCCC3)N3CCN(c4nc5ccccc5s4)CC3)cc2c1 (stereo unspecified)	0.0	8.4	3.3	-8.4	i	i	·	·	·	·
O=C(Nc1ccc(Br)cc1)c1cccc(S(=O)(=O)Nc2cnc3ccccc3c2)c1	3.4	20.8	-0.1	-27.6	100*	i	45.0%*	i	-1	-30.0
COc1cccc(CNc2cnc3ccccc3c2)c1O	9.0	6.6	2.3	-15.3	25*	i	25.5%*	i	-0.944	-13.0
O=C(c1ccccc1Br)N1CCCC(c2nc(-c3cccs3)no2)C1 (stereo unspecified)	4.1	1.4	0.1	-23.8	25*	i	19.0%*	i	-1.04	-15.0
CC(=O)c1cccc(S(=O)(=O)Nc2ccc3nc(C)sc3c2)c1	3.7	8.3	-1.3	0.7	100*	i	i	i	-0.956	-10.0
CCN(C(=O)Cc1c(C(=O)O)n(C)c2ccccc12)c1cccc(C)c1	-1.3	-4.4	0.6	16.0	i	i	·	·	·	·
CC(C)CN(C(=O)COC(=O)CN1C(=O)c2ccccc2C1=O)c1c(N)n(Cc2ccccc2)c(=O)[nH]c1=O	3.0	-10.0	0.3	-2.3	i	i	·	·	·	·
COc1ccc2[nH]cc(CCNC(=O)COc3ccc4ccc(=O)oc4c3)c2c1	6.4	19.1	-2.1	14.1	i	i	·	·	·	·
SMILES	TAAR1 ag	TAAR1 antag	CRFR2-BP ag	CRFR2-BP antag	ANO1 block	ANO1 activ	TMEM16A reconf	TMEM16A Ca cntr	YFP-HEK293 quench	ClC-1 inh
CCC1=NN(C(=O)c2ccccc2O)C(O)(c2ccccc2)C1 (stereo unspecified)	-1.6	0.4	-1.5	-3.9	25*	i	i	i	-0.913	-10.0
Cc1ccc(C(C)C)c(Oc2nnnn2-c2ccccc2)c1	1.6	22.6	0.6	-4.3	25*	i	26.0%*	i	-0.896	-7.5
CCOc1ccc(OCC)c(NC(=O)Cn2c(C)nc3ccccc3c2=O)c1	5.4	1.1	-0.1	11.6	i	i	·	·	·	·
COc1ccccc1C(c1nnnn1CCc1ccccc1)N1CCCCCC1 (stereo unspecified)	0.2	2.7	1.0	20.3	25*	i	18.5%*	i	-1.12	-3.0
O=C(CC[C@H]1O[C@@H](n2cnc3c(NC(=O)c4ccccc4)ncnc32)[C@H](O)[C@@H]1O)NCCCN1CCCC1=O	2.7	-4.5	·	·	·	·	·	·	·	·
O=C(CN(Cc1ccccc1F)C(=O)c1csnn1)NCc1ccc2c(c1)OCO2	2.1	-17.2	-0.2	1.1	i	i	·	·	·	·
CCCCCCCCN1C(=O)[C@@H](CC(=O)NCc2ccccc2)C[C@@]2(C(=O)OC)C1=C[C@H](C1CCCC1)O[C@@H]2C	-0.7	-12.7	·	·	·	·	·	·	·	·
CCCCN(C)C(=O)Cn1c(=O)oc2cc(S(=O)(=O)N3CC(C)CC(C)C3)ccc21 (stereo unspecified)	-2.1	-40.4	-4.3	-5.5	i	i	·	·	·	·
O=C1N(Cc2ccccc2F)c2ccccc2C12OCCCO2	11.2	14.1	-2.4	12.7	100*	i	i	i	-1.14	-9.0
